In ChEMBL document CHEMBL6134776, “New anti-ovarian cancer quinolone derivatives acting by modulating microRNA processing machinery” (RSC Med Chem, 2025):
Blank lines part the entries; values can stand above or below the molecule they belong to. Calls of active or inactive are those of the source. The calls are words filed in the database; no cut-off is given here.

Legend:
SK-OV-3 [1] = test: Antiproliferative activity against human SK-OV-3 cells assessed as growth inhibition measured after 72 hrs; type: functional
Summary of the method: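 100 000 SKOV-3 or Wi-38 cells per 35 mm dish, allowed to adhere, then given compound at scalar concentrations. First pass ran up to 200 μM (SKOV-3) or 250 μM (Wi-38), then a narrowed range. Cells counted after 72 h and GI50/CC50 taken by linear regression with 95% CI. Three experiments in triplicate, three counts per sample.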

SKOV-3 (Homo sapiens) = test: Antiproliferative activity against human SKOV-3 cells assessed as growth inhibition measured after 72 hrs
[2] = target: T1, DNA topoisomerase 1 (Homo sapiens) (UniProt P11387); test: Inhibition of human topoisomerase I at 100 uM by spectrophotometric analysis
T1 sequence (whole entry): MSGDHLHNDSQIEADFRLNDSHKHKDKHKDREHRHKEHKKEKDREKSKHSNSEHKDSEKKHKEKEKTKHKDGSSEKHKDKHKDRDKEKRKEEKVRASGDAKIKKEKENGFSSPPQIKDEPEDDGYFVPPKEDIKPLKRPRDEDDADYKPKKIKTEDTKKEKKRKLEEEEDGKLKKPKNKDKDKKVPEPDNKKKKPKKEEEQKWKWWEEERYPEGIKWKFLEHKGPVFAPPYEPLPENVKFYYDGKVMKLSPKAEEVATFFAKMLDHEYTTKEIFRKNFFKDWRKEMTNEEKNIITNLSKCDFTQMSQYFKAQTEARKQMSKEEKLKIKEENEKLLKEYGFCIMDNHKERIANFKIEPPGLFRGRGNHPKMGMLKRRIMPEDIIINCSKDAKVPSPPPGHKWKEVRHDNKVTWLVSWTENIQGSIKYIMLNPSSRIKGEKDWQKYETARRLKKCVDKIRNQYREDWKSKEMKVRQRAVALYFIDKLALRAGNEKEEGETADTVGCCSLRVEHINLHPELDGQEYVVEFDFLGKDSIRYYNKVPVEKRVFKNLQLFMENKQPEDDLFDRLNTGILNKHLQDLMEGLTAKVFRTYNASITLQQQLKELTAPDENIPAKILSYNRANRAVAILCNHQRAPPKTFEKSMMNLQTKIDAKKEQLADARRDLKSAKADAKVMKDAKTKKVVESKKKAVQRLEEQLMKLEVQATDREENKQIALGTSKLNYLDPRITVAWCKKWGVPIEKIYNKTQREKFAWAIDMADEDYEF

Homo sapiens = species: Homo sapiens; test: Inhibition of human topoisomerase II at 100 uM by spectrophotometric analysis
HCCLM3 [3] = test: Antiproliferative activity against TRBP knockout human HCCLM3 cells assessed as growth inhibition at 30 uM measured after 48 hrs by CCK-8 method; type: functional, cell-based
Summary of the method: (§1)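 HCCLM3 and SK-Hep-1 cells, TRBP wild-type and knockout, seeded at 10 000 cells/well and left to adhere overnight. Treated 48 h alongside a 0.1% DMSO negative control and a 125 μM enoxacin positive control. Viability read with 10% CCK-8 in DMEM, 30 min at 37 °C, at 450 nm.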

SK-HEP1 [4] = test: Antiproliferative activity against TRBP knockout human SK-HEP1cells assessed as growth inhibition at 30 uM measured after 48 hrs by CCK-8 method; type: functional, cell-based; summary of the method: as §1
HCCLM3 [5] = test: Antiproliferative activity against wild type human HCCLM3 cells assessed as growth inhibition at 30 uM measured after 48 hrs by CCK-8 method relative to control; type: functional, cell-based; summary of the method: as §1
SK-HEP1 [6] = test: Antiproliferative activity against wild type human SK-HEP1 cells assessed as growth inhibition at 30 uM measured after 48 hrs by CCK-8 method; type: functional, cell-based; summary of the method: as §1
SK-HEP1 [7] = test: Antiproliferative activity against wild type human SK-HEP1 cells assessed as growth inhibition at 50 uM measured after 48 hrs by CCK-8 method; type: functional, cell-based; summary of the method: as §1
SK-HEP1 [8] = test: Antiproliferative activity against TRBP knockout human SK-HEP1 cells assessed as growth inhibition at 50 uM measured after 48 hrs by CCK-8 method; type: functional, cell-based; summary of the method: as §1
MCF7 = test: Antiproliferative activity against human MCF7 cells assessed as growth inhibition at 30 uM measured after 72 hrs; type: functional, cell-based
Summary of the method: (§2)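 Cells dosed at 30 μM for 72 h in RPMI 1640 (A2780, SKOV-3) or DMEM (MCF-7, A549, HCT-116), 10% FBS, 37 °C, 5% CO2. Total and viable cell numbers taken by trypan blue with an automated counter. Viable cells given as % of DMSO; dead cells as a percentage. At least three independent experiments.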

A549 = test: Antiproliferative activity against human A549 cells assessed as growth inhibition at 30 uM measured after 72 hrs; type: functional, cell-based; summary of the method: as §2
HCT-116 = test: Antiproliferative activity against human HCT-116 cells assessed as growth inhibition at 30 uM measured after 72 hrs; type: functional, cell-based; summary of the method: as §2
SK-OV-3 [9] = test: Induction of cell death in human SK-OV-3 cells assessed as reduction in total number of cells at 30 uM incubated for 72 hrs by trypan blue staining based analysis; type: functional; summary of the method: as §2
A2780 [10] = test: Induction of cell death in human A2780 cells assessed as reduction in total number of cells at 30 uM incubated for 72 hrs by trypan blue staining based analysis; type: functional; summary of the method: as §2
A2780 [11] = test: Induction of cell death in human A2780 cells assessed as increase in percentage of dead cells at 30 uM incubated for 72 hrs by trypan blue staining based analysis; type: functional; summary of the method: as §2
A2780 [12] = test: Upregulation of cleaved PARP1 level in human A2780 cells by Western blot analysis; type: functional, cell-based
Summary of the method: (§3)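 SKOV-3 and A2780 given 30 μM compound for 72 h. Protein extracts run on 4–12% bis–tris gels and blotted to nitrocellulose, blocked in 5% milk. Probed for cleaved PARP and Bcl-XL, with β-actin as loading control.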

A2780 [13] = test: Downregulation of Bcl-Xl level in human A2780 cells by Western blot analysis; type: functional, cell-based; summary of the method: as §3
SK-OV-3 [14] = test: Effect on cleaved PARP1 level in human SK-OV-3 cells by Western blot analysis; type: functional, cell-based; summary of the method: as §3
SK-OV-3 [15] = test: Effect on Bcl-Xl level in human SK-OV-3 cells by Western blot analysis; type: functional, cell-based; summary of the method: as §3
A2780 [16] = test: Antiproliferative activity against human A2780 cells assessed as growth inhibition at 30 uM measured after 72 hrs; type: functional, cell-based; summary of the method: as §2
HEK-293T = test: Induction of RNAi enhancing activity in HEK293T cells transfected with shGAPDH assessed as decrease in amount of GAPDH mRNA at 50 uM incubated for 48 hrs by qRT-PCR; type: functional, cell-based; conditions: Homo sapiens
Summary of the method: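 HEK-293T stably expressing shGAPDH or scrambled shRNA (lentiviral transduction, puromycin 3 μg mL−1 selection) treated 48 h at 50 μM. GAPDH mRNA measured by qRT-PCR against ATP5O, relative to sh-Scr/DMSO set to 1. At least three independent experiments.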

[17] = tested on: Cisplatin-resistant A2780; test: Antiproliferative activity against human Cisplatin-resistant A2780 cells assessed as growth inhibition at 30 uM measured after 48 hrs
A2780 [18] = test: Antiproliferative activity against human A2780 cells assessed as growth inhibition at 30 uM measured after 48 hrs in presence of cisplatin
[19] = tested on: Cisplatin-resistant A2780; test: Antiproliferative activity against human Cisplatin-resistant A2780 cells assessed as growth inhibition at 30 uM measured after 48 hrs in presence of cisplatin
HeLa = test: Induction of miR-21-5p biogenesis in human HeLa cells assessed as decrease in renilla luciferase activity at 50 uM measured after 6 hrs by dual-luciferase reporter assay

GI50 (SK-OV-3 [1]): > 100 µM
Structure (SMILES): Cc1c(N2CCC3CCCCC3C2)c(N)cc2c(=O)c(C(=O)O)cn(C3CC3)c12 (stereo not drawn)

GI50 (SK-OV-3 [1]): > 100 µM
Structure (SMILES): Cc1c(N2CCC(O)CC2)c(N)cc2c(=O)c(C(=O)O)cn(C3CC3)c12

Structure (SMILES): Cc1c(NCCN2CCCCC2)c(N)cc2c(=O)c(C(=O)O)cn(C3CC3)c12
GI50 at 72 h (SKOV-3 (Homo sapiens)): ≥ 25 µM

GI50 (SK-OV-3 [1]): > 100 µM
Structure (SMILES): Cc1c(N2CCCCC2)c(N)cc2c(=O)c(C(=O)O)cn(C3CC3)c12

GI50 (SK-OV-3 [1]): > 100 µM
Structure (SMILES): Cc1c(N2CCOCC2)c(N)cc2c(=O)c(C(=O)O)cn(C3CC3)c12

GI50 (SK-OV-3 [1]): > 100 µM
Structure (SMILES): CC(C)(C)n1cc(C(=O)O)c(=O)c2cc(N)c(N3CCc4ccccc43)cc21

inhibition [2]: inactive
inhibition (Homo sapiens): inactive
Structure (SMILES): O=C(O)c1cn(C2CC2)c2cc(N3CCc4ccccc4C3)c(F)cc2c1=O
Activity (HCCLM3 [3]): inactive
Activity (SK-HEP1 [4]): inactive
Activity (HCCLM3 [5]): Active
Activity (SK-HEP1 [6]): inactive
Activity (SK-HEP1 [7]): Active
Activity (SK-HEP1 [8]): inactive
Activity (MCF7): Active
Activity (A549): Active
Activity (HCT-116): Active
Activity (SK-OV-3 [9]): Active
Activity (A2780 [10]): Active
Activity (A2780 [11]): Active
Activity (A2780 [12]): Active
Activity (A2780 [13]): Active
Activity (SK-OV-3 [14]): inactive
Activity (SK-OV-3 [15]): inactive
Activity (A2780 [16]): Active
Activity (HEK-293T): Active
Activity [17]: Active
Activity (A2780 [18]): Active
Activity [19]: Active
Activity (HeLa): Active

GI50 (SK-OV-3 [1]): 100 µM
Structure (SMILES): Cc1c(N2CC(C)OC(C)C2)c(N)cc2c(=O)c(C(=O)O)cn(C3CC3)c12 (stereo not drawn)

Structure (SMILES): Cc1c(N2Cc3ccccc3C2)c(N)cc2c(=O)c(C(=O)O)cn(C3CC3)c12
GI50 at 72 h (SKOV-3 (Homo sapiens)): ≥ 25 µM

Structure (SMILES): Nc1cc2c(=O)c(C(=O)O)cn(C3CC3)c2cc1N1CCc2ncncc2C1
GI50 at 72 h (SKOV-3 (Homo sapiens)): ≥ 25 µM
